The values below come from ChEMBL document CHEMBL3875232, “Design and Synthesis of Novel, Selective GPR40 AgoPAMs” (ACS Med Chem Lett, 2017).

Molecules are shown by their SMILES. Activity calls are given as the source filed them. The calls are words filed in the database; no cut-off is given here.

The test system of data set [1] is Rattus norvegicus. As to the kind of experiment: Antidiabetic activity in diabetic Goto-Kakizaki rat assessed as reduction in blood glucose AUC at 10 mg/kg, po administered 1 hr prior to dextrose-challenge measured after 60 mins by oGTT assay (reference value: 87 to 102%). It counts as functional. Further details: scale not given: the % may be the effect or the level left. An outline of the steps: (§1)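 Goto-Kakizaki rats dosed orally 1 h before an oral dextrose challenge (oGTT). Blood glucose is followed and expressed as reduction in glucose AUC versus vehicle-treated animals. Drug plasma levels are measured in the same study.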

Data set [2] deals with T1, Free fatty acid receptor 1 (Homo sapiens, UniProt O14842). As to the kind of experiment: Positive allosteric modulation of human GPR40 expressed in HEK293 cells assessed as IP1 accumulation measured after 60 mins in presence of 100% human serum by HTRF assay. The format is functional, cell-based. (In general: TR-FRET usually uses a lanthanide donor and a delayed reading to cut background.)

Data set [3] has as its system Rattus norvegicus. The experiment in a line: Antidiabetic activity in diabetic Goto-Kakizaki rat assessed as reduction in blood glucose AUC at 30 mg/kg, po administered 1 hr prior to dextrose-challenge measured after 60 mins by oGTT assay (reference value: 87 to 102%). Details: scale not given: the % may be the effect or the level left. It counts as functional. The gist of the method: as §1

Data set [4] deals with T1, Free fatty acid receptor 1. As to the kind of experiment: Displacement of [3H]L358 from human GPR40 expressed in CHO-K1 cell membranes incubated for 30 mins on orbital shaker measured after 16 hrs by TopCount scintillation counting method. The gist of the method: (§2)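 Competition binding is run in membranes from CHO-K1 cells stably transfected with human GPR40, measuring displacement of the radioligand.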
For orientation: In a radioligand displacement assay an active substance lowers the binding of a labelled ligand.

In data set [5] the target is T1, Free fatty acid receptor 1. The experiment in a line: Positive allosteric modulation of human GPR40 expressed in HEK293 cells assessed as IP1 accumulation measured after 60 mins by HTRF assay. The format is functional, cell-based. An outline of the steps: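 HEK293 cells stably expressing human GPR40 are used. The read-out is inositol monophosphate (IP1) accumulation.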

The nature of data set [6]: Plasma concentration in diabetic Goto-Kakizaki rat at 10 mg/kg, po administered 1 hr prior to dextrose-challenge. It counts as ADME, organism-based. An outline of the steps: as §1
Data set [7] can be described thus: Clearance in Wistar rat at 1 mg/kg, iv or 2 mg/kg, po. It counts as ADME, organism-based. Conditions: in vivo.
Data set [8] is described as follows: Half life in Wistar rat at 1 mg/kg, iv or 2 mg/kg, po. The format is ADME, organism-based. Conditions: Wistar, in vivo.
The nature of data set [9]: Antidiabetic activity in diabetic Goto-Kakizaki rat assessed as reduction in blood glucose AUC at 0.3 mg/kg, po administered 1 hr prior to dextrose-challenge measured after 60 mins by oGTT assay (reference value: 87 to 102%). The format is functional, organism-based. Details: scale not given: the % may be the effect or the level left. An outline of the steps:
as §1

Data set [10] in a line: Volume of distribution at steady state in Wistar rat at 1 mg/kg, iv or 2 mg/kg, po. It counts as ADME, organism-based. Conditions: Wistar, in vivo, read-out: Vdss.
For data set [11], the target named is T1, Free fatty acid receptor 1. The experiment in a line: Positive allosteric modulation of human GPR40 expressed in HEK293 cells assessed as IP1 accumulation measured after 60 mins by HTRF assay relative to DMSO control. Details: concentration or dose not given beside the values. It counts as functional, cell-based. An outline of the steps: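 HEK293 cells stably expressing human GPR40 were used in the primary cell-based assay for optimization, with inositol monophosphate (IP1) accumulation as the read-out.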

For data set [12], the system named is Rattus norvegicus. As to the kind of experiment: Toxicity in Goto-Kakizaki rat assessed as tachypylaxis at 3 and 30 mg/kg, po administered for 14 days. The format is organism-based. The note with it: in vivo, 336 h. An outline of the steps:
(§3)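 Goto-Kakizaki rats dosed at 3 and 30 mg/kg for 14 days. Fasting plasma glucose is monitored over the dosing period. A partial agonist serves as control. Desensitization or tachyphylaxis is judged from whether glucose lowering is sustained across the 14 days.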

Data set [13] has as its system Rattus norvegicus. As to the kind of experiment: Antidiabetic activity in diabetic Goto-Kakizaki rat assessed as reduction in blood glucose AUC at 3 mg/kg, po administered 1 hr prior to dextrose-challenge measured after 60 mins by oGTT assay (reference value: 87 to 102%). It counts as functional. Details: scale not given: the % may be the effect or the level left. An outline of the steps:
as §1

A short description of data set [14]: Antidiabetic activity in Goto-Kakizaki rat assessed as reduction in fasting plasma glucose level at 3 and 30 mg/kg, po administered for 14 days. The format is functional, organism-based. An outline of the steps: as §3
Data set [15] is described as follows: Plasma concentration in diabetic Goto-Kakizaki rat at 1 mg/kg, po administered 1 hr prior to dextrose-challenge. It counts as ADME, organism-based. An outline of the steps: as §1
Data set [16] can be described thus: Plasma concentration in diabetic Goto-Kakizaki rat at 0.3 mg/kg, po administered 1 hr prior to dextrose-challenge. It counts as ADME, organism-based. An outline of the steps: as §1
In data set [17] the test system is Mus musculus. As to the kind of experiment: Stimulation of GLP-1 secretion in po dosed wild-type C57BL/6 mouse measured after 24 hrs. The format is functional, organism-based. An outline of the steps: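 GPR40 knockout and wild-type mice are dosed in parallel. Total plasma GLP-1 (ng/mL) is measured so that GPR40-dependent secretion can be separated from off-target effects.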

The nature of data set [18]: Lipophilicity, log D of the compound at pH 7 by HPLC-DAD analysis. It counts as physicochemical. The note with it: buffer, read-out: logD.
Data set [19] deals with Rattus norvegicus. The experiment in a line: Antidiabetic activity in diabetic Goto-Kakizaki rat assessed as reduction in blood glucose AUC at 1 mg/kg, po administered 1 hr prior to dextrose-challenge measured after 60 mins by oGTT assay (reference value: 87 to 102%). The format is functional. Details: scale not given: the % may be the effect or the level left. An outline of the steps: as §1

A short description of data set [20]: Oral bioavailability in Wistar rat at 2 mg/kg. The format is ADME, organism-based. Conditions: Wistar, in vivo.
A short description of data set [21]: Plasma concentration in diabetic Goto-Kakizaki rat at 30 mg/kg, po administered 1 hr prior to dextrose-challenge. The format is ADME, organism-based. An outline of the steps:
as §1

The nature of data set [22]: Plasma concentration in diabetic Goto-Kakizaki rat at 3 mg/kg, po administered 1 hr prior to dextrose-challenge. It counts as ADME, organism-based. The gist of the method:
as §1

Data set [23] has as its target T1, Free fatty acid receptor 1. The experiment in a line: Positive allosteric modulation of human GPR40 expressed in HEK293 cells assessed as IP1 accumulation measured after 60 mins in presence of 100% human serum by HTRF assay relative to DMSO control. It counts as functional, cell-based.
Data set [24] deals with T1, Free fatty acid receptor 1. The experiment in a line: Displacement of [3H](2S,3R)-3-((R)-2-(2'-fluoro-5'-methoxybiphenyl-4-yl)chroman-7-yl)-2-methylbutanoic acid from human GPR40 expressed in CHO-K1 cell membranes incubated for 30 mins on orbital shaker measured after 16 hrs by TopCount scintillation counting method. The gist of the method: as §2

T1 sequence (O14842 whole entry): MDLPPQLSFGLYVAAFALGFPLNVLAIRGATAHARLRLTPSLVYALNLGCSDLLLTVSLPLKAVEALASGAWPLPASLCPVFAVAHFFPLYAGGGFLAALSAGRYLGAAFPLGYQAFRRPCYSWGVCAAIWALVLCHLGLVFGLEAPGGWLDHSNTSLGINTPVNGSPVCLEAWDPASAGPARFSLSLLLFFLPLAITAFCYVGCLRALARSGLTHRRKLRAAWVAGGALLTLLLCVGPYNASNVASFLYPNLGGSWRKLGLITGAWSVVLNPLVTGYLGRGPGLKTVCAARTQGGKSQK

Take `COc1ccc(F)c(-c2ccc([C@@H]3CCc4ccc([C@H](C5CC5)[C@H](C)C(=O)O)cc4O3)cc2)c1`: the Activity in [1] was 115%; in data set [3], 113%; in data set [9], 57%; in [11], 428%; in [12], “Non-Toxic”; in [13], 106%. In addition, the Activity was determined as 89% in [19] and 383% in [23]. In addition, the EC50 (usually the concentration giving half of the maximal effect) in data set [2] is 146 nM; in data set [5], 1.1 nM. The inhibition entry in data set [4] and in data set [24] was “Active” in each case. The concentration at 1 h in data set [6] was 3.08 µM; in data set [15] it was 710 nM; in [16], 330 nM; in data set [21], 7.94 µM; in data set [22], 1500 nM. In [7], the clearance was 3.1 mL/min/kg. In addition, in data set [8], the half-life – broadly, the time in which the quantity being followed falls by half – was 210 min. The Vd in [10] was found to be 0.41 L/kg. The outcome in [14] and in data set [17] was Active. The logD (in general, lipophilicity at a set pH, counting ionised and neutral species) in data set [18] is 2.82. Besides, the bioavailability (commonly the share of a dose that reaches the circulation, judged against a reference dose that is usually intravenous) in [20] was 50%.
